We go through six molecules from publication PMC3488162 (The Journal of investigative dermatology, 2012).

Entries after “also recorded” stand apart in the source; their conditions may differ.

Data set [1] has as its system Sap. The note with it: ref Korting et al., 1999; cited from earlier work.
Data set [2] concerns C. albicans. Description: Flow cytometric antimicrobial killing assay. The format is cell-based, Candida albicans. The note with it: for depolarized fungal cells in a population: 1:6 diluted Schaedler broth, DiBAC4(3), flow cytometry, means of one representative experiment in triplicate; for antifungal activity compared between hGAPDH (2-32), LL-37 and hBD-3: 10 μg/ml each. The essentials:
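Candida albicans (strains 143, 277, 526 and SC5314; 1.5×10^6 cells) incubated at 37°C in 1:6-diluted Schaedler broth with test peptide or reference antimicrobial peptides at 10 μg/ml, dissolved in 0.01% acetic acid. Solvent-only controls. After 90 min, DiBAC4(3) membrane-potential dye added for 10 min; cells pelleted and resuspended in PBS. Percentage of depolarized cells counted by flow cytometry, 10,000 events per sample.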
Background: A flow cytometer gives signals particle by particle.

Data set [3] relates to C. albicans cells. The format is cell-based, Candida albicans. The note with it: external (5 μg/ml) and endogenous peptide; oral RHE, 12 h; immunofluorescence. The gist of the method:
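Oral RHE infected with 2×10^6 C. albicans SC5314 in TSB/10 mM sodium phosphate, pH 7.2, with or without 5 μg/ml peptide, for 12 h. Tissue cryofixed; 5-μm sections fixed in PLP, blocked with donkey serum. Stained with affinity-purified rabbit anti-peptide antibody (1:50) and human anti-C. albicans serum (1:60), then Dylight 549/Cy5 secondaries and YOPRO nuclear stain. Confocal imaging at ×400 and ×250.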

For data set [4], the system named is C. albicans SC5314. As to the kind of experiment: Electron microscopy of C. albicans. The format is cell-based, Candida albicans. The note with it: 125 μg/ml, 24 h, 37 °C. The essentials:
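About 10^6 SC5314 cells/ml held with 125 μg/ml test compound for 24 h at 37 °C, beside an untreated control. Pellets fixed in 2.5% glutaraldehyde/2% formaldehyde (0.05 M phosphate, pH 7.3), post-fixed in 1% OsO4 and embedded in glycid ether. Sections of 20–30 nm stained with uranyl acetate and viewed by transmission EM.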

The test system of data set [5] is GM-CSF secretion of epithelial cells. As to the kind of experiment: GM-CSF secretion by epithelial cells. The note with it: uninfected epithelial cells; 5 μg/ml; 12 h; n = 6. In kind it is cell-based, human. The gist of the method:
(§1)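 Epithelial cells infected or not with C. albicans SC5314, with or without 5 μg/ml test compound, for 12 h. Cytokine in culture supernatants measured by DuoSet sandwich ELISA. Data are means±SD of duplicate assays from three experiments; 2-tailed paired t test, n = 6.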

Data set [6] has as its system P. aeruginosa PAO. As to the kind of experiment: Broth microdilution, P. aeruginosa PAO. In kind it is cell-based. The note with it: data not shown. In general terms: In broth dilution the organism is exposed to a series of concentrations in liquid medium.
The test system of data set [7] is TR146 epithelial cells. Description: LDH release by uninfected epithelial cells. In kind it is cell-based, human. The essentials:
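TR146 buccal cells grown in DMEM with 10% FCS at 37°C, 5% CO2. Tests run in antibiotic-free medium with 5, 10, 50, 100 or 125 μg/ml test compound for 12 and 24 h. Damage read as LDH release. Standard LDH samples spiked with 5 and 125 μg/ml test compound checked for assay interference.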

Data set [8] has as its system P. aeruginosa clinical isolate. Description: Broth microdilution, P. aeruginosa clinical isolate. In kind it is cell-based. Conditions: data not shown.
In data set [9] the test system is E. coli. Description: Flow cytometric antimicrobial killing assay. The note with it: 90 min, 37°C. The format is cell-based, E. coli ATCC 25922. The gist of the method:
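E. coli ATCC 25922 (1.5×10^6 cells) in 1:6 diluted Schaedler broth at 37°C. Peptides dissolved in 0.01% acetic acid and added at 10 μg/ml; solvent served as viability control. After 90 min, DiBAC4(3) added for 10 min, cells spun and resuspended in PBS. Percentage of depolarised cells counted by flow cytometry over 10 000 events. One representative experiment run in triplicate.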

In data set [10] the target is Sap2p (Candida albicans, UniProt P0CS83). Description: Sap inhibition assay, Sap2. In kind it is biochemical, C. albicans. Conditions: as stated in abstract.
Sequence of Sap2p (P0CS83 57-398): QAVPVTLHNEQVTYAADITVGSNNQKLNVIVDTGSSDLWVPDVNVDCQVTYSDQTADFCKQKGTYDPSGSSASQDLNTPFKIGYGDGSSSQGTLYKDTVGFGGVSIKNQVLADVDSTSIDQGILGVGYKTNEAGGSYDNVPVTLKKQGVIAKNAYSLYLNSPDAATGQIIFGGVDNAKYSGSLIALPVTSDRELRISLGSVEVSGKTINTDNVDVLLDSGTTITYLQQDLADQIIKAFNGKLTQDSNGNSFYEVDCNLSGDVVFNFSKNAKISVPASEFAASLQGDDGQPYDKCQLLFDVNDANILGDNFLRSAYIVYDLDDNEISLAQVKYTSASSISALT
Data set [11] deals with C. albicans. As to the kind of experiment: Broth microdilution, C. albicans. In kind it is cell-based, Candida albicans. The note with it: data not shown.
The subject of data set [12] is C. albicans. Description: Annexin V-FITC / propidium iodide staining, apoptotic and necrotic marker. In kind it is cell-based, Candida albicans.
Data set [13] deals with E. coli BL21. As to the kind of experiment: Broth microdilution, E. coli BL21. In kind it is cell-based. Conditions: data not shown.
Data set [14] deals with RHE (TR146) infected with C. albicans SC5314. As to the kind of experiment: Histology of reconstituted human oral epithelium. The note with it: 125 μg/ml, 18 h after infection with C. albicans SC5314. In kind it is cell-based. The essentials:
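Multilayer oral RHE infected with 2×10^6 C. albicans SC5314 in 3 g/l TSB/10 mM sodium phosphate, pH 7.2. Test compound at 5–125 μg/ml or none, for 12 and 18 h at 37 °C in 5% CO2 with 100% humidity. Light microscopy scored on 50 sections from five sites per epithelium.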

The target in data set [15] is Sap1p (Candida albicans, UniProt P0CY27). Conditions: as stated in abstract.
Sequence of Sap1p (P0CY27 51-391): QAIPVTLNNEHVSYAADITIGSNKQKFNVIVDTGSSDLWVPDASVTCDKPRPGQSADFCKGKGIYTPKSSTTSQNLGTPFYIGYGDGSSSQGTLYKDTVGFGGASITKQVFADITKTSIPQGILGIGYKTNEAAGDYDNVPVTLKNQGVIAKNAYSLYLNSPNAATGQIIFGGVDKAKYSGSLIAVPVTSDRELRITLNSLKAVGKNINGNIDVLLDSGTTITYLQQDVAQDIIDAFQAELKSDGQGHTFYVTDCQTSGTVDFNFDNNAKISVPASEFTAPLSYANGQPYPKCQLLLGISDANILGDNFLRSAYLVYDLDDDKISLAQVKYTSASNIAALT
Data set [16] has as its system TLR4 mRNA expression of epithelial cells. Description: Epithelial TLR4 mRNA expression. In kind it is cell-based, human. The note with it: 5 μg/ml, 12 h, n = 6. The essentials:
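Epithelial cells infected or not with C. albicans SC5314, with or without 5 μg/ml test compound, for 12 h. Total RNA extracted; cDNA made from 1 μg RNA with SuperScript III. qPCR run in duplicate using mean Ct, normalised to a housekeeping gene. Data are means±SD of duplicate assays from three experiments; 2-tailed paired t test, n = 6.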

Data set [17] deals with C. albicans. As to the kind of experiment: Radial diffusion test, C. albicans. The format is cell-based, Candida albicans. The note with it: different media.
Data set [18] relates to IL-8 secretion of epithelial cells. As to the kind of experiment: IL-8 secretion by epithelial cells. In kind it is cell-based, human. The note with it: 5 μg/ml, 12 h, n = 6. The essentials:
as §1

The subject of data set [19] is GAPDH. The note with it: ref Mookherjee et al., 2009; cited from earlier work.
The test system of data set [20] is C. albicans. Conditions: ref Wu et al., 1999, cited from earlier work.
Data set [21] concerns Sap2. The note with it: ref Wu et al., 1999, cited from earlier work.
Setting [22] is: epithelial cells infected with C. albicans SC5314.

Turning to `CC(C)(C)NC(=O)[C@@H]1CN(Cc2cccnc2)CCN1C[C@@H](O)C[C@@H](Cc1ccccc1)C(=O)N[C@H]1c2ccccc2C[C@H]1O` [indinavir], the “inhibition of Sap activity” value in data set [1] is listed as “inhibit Sap activity”.

With `CC(C)(C)NC(=O)[C@@H]1C[C@@H]2CCCC[C@@H]2CN1C[C@@H](O)[C@H](Cc1ccccc1)NC(=O)[C@H](CC(N)=O)NC(=O)c1ccc2ccccc2n1` [saquinavir], the “inhibition of Sap activity” value in data set [1] is “inhibit Sap activity”.

With “GKVKVGVNGFGRIGRLVTRAAFNSGKVDIVA [hGAPDH (2-32)]”, in data set [2] (C. albicans SC5314, 5, 10, 50, 100 and 125 μg/ml, 90 min), the “dose dependence of antifungal effect” value is “dose dependent”. Besides, in data set [2] (C. albicans, 5 μg/ml), the “effectiveness in killing assay” value was “not very effective”. Moreover, the “depolarized fungal cells in a population” value in [2] (C. albicans, 10 µg/ml (3.1 µM), 90 min, 37°C) stood at 45%; in data set [2] (C. albicans, 100 µg/ml, 90 min, 37°C), 90%. Moreover, the “antifungal activity compared between hGAPDH (2-32), LL-37 and hBD-3” value in data set [2] (C. albicans, 90 min, 37°C) is reported as “not significantly different”. Also, the “depolarizing of the fungi in a population” value in data set [2] (two of the four tested C. albicans strains, 10 μg/ml, 90 min, 37°C) is on record as “approximately 50%”. For the same molecule, the “sensitivity of C. albicans strains” value in data set [2] (two other of the four tested C. albicans strains, 10 μg/ml, 90 min, 37°C) was “slightly lower sensitivity”. In addition, the “affinity to C. albicans cells” value in [3] was “strong affinity”. Also, the “internalization by fungal cells” value in data set [3] is listed as “internalization by the fungal cells”. Further, the “ultrastructural changes of C. albicans morphology” value in data set [4] was “distinct changes of the cell wall, plasma membrane and the cytoplasm; also recorded: enlargement of the fungal cytoplasmic vacuoles, disorganization of the internal organelles and the appearance of yeasts with an empty cytoplasm resembling necrotic ghost cells”. Moreover, in data set [5], the GM-CSF secretion result is recorded as “increased secretion”. For the same molecule, the “growth inhibition (MIC 100%)” value in data set [6], in data set [8], in [11] and in data set [13] was “micromolar concentrations” in each case. For the same molecule, the toxic mucosal effects entry in data set [7] (low concentrations) is reported as “without any toxic mucosal effects”. Also, in data set [7] (uninfected epithelial cells, LDH release), the “toxicity on mammalian cells” value is given as “low toxicity”. In addition, in data set [9] (10 μg/ml each), the “antibacterial activity compared with LL-37 and hBD-3” value is “less active against E. coli”. Further, in [9] (10 μg/ml, 1:6 diluted Schaedler broth), the antibacterial activity entry is “potent antibacterial activity”. Further, the results for the “ED50, inhibition of Sap activity” value in [10] and in data set [15] were 200 µg/mL and 160 µg/mL, respectively. For the same molecule, in data set [12] (5 μg/ml, 1 h, 37°, 300 fungal cells), the “protoplasts with peripheral annexin V-FITC fluorescence (apoptosis)” value was 31%. Moreover, in data set [12] (treated for longer time with 5 μg/ml or at higher doses), the “cellular changes after longer treatment or higher doses” value is recorded as “cellular changes characteristic of necrosis”. Also, in data set [14], the “morphological alterations of infected RHE” value is listed as “far less marked morphological alterations”. The “number of yeast cells on the mucosal surface” value in data set [14] is on record as “decreased”. For the same molecule, in data set [14], the “spongiosis and invasion of keratinocytes by yeast cells” value is on record as “inhibited”. Further, the “edema in infected RHE” value in [14] (uppermost keratinocyte layers) is listed as “mild edema”. Moreover, the TLR4 expression entry in [16] (setting [22]) was “increased”. In addition, the “TLR4 mRNA expression” value in data set [16] (uninfected epithelial cells, vs PBS treated controls) is “increased”. For the same molecule, in data set [17], the antifungal activity entry was “antifungal activity was also demonstrated”. Also, the values for the IL-8 secretion entry in data set [18] (setting [22]) and in data set [18] (uninfected epithelial cells) were “even increased” and “increased secretion”, respectively.

For the molecule “LL-37: antimicrobial peptide LL-37 (Innovagen, Lund, Sweden); human cathelicidin (LLGDFFRKSKEKIGKEFKRIVQRIKDFLRNLVPRTES; Antibacterial peptide LL-37; UniProt P49913 134-170, looked up)”, the “GAPDH as mononuclear cell receptor” value in [19] was “GAPDH is relevant for the functioning”.

Regarding “hBD-3: antimicrobial peptide hBD-3 (Peptide Institute, Osaka, Japan) (GIINTLQKYYCRVRGGRCAVLSCLPKEEQIGKCSTRGRKCCRRKK; UniProt P81534 23-67, looked up) [reference compound]”, the “antifungal activity compared between hGAPDH (2-32), LL-37 and hBD-3” value in data set [2] (C. albicans, 90 min, 37°C) is “not significantly different”.

With “lysozyme: antimicrobial protein ubiquitous in human mucosal secretions such as saliva”, in data set [20] (higher concentrations), the “killing of C. albicans” value is “killing the organism”. Further, the “growth of C. albicans” value in data set [20] was “inhibited the growth”. For the same molecule, the “production of Sap” value in [21] (lower concentrations) was “decreasing the production”. Moreover, the “secretion of the isoenzyme Sap2” value in [21] is on record as “decreased”.
